The text below walks through data of PubChem BioAssay AID623987 (Broad Institute, 2012).

A word on the IC50: it is the concentration that gives 50% inhibition.

SMILES strings stand for the structures. The source made the active and inactive calls.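 How the source made its calls: active means compounds lowering cell ATP light, with fitted IC50 at most twice the top tested dose; inconclusive means flat curve losing 30 to 70% signal, or poor fit; inactive means the rest.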 A value given as a limit tells only on which side of the number the result lay.

The subject of the first test is HeLa viability, CellTiter-Glo ATP luminescence. As to the kind of experiment: HeLa cell cytotoxicity, dose response, cytotoxicity control for pyoverdine/PvdQ inhibitor project, CellTiter-Glo luminescence, dry powder, set 3 (AID 623987).
Details: not given
Put shortly:
(§1)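 Test system: HeLa cells; Amount: 2,500 cells/well; Buffer or medium: phenol red-free DMEM, 10% FBS; Compound dosing: 3-fold series, 10 mM stock top; Incubation: 24 h pre-growth at 37 °C, 48 h exposure; Signal: CellTiter-Glo luminescence measuring cellular ATP.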
(In ATP-based viability assays light output follows the ATP content of the culture.)
Regarding `CCCCC(C#N)c1ccccn1` (stereo not given), the IC50 was > 240 µM (inactive).

Take `N#CC(c1ccc(C(F)(F)F)c(Cl)n1)c1ccccc1OC(F)(F)F` (stereo not given): the IC50 was > 240 µM (inactive).

As for `N#CC(c1cccc(C(F)(F)F)n1)c1ccc(Cl)cc1F` (stereo not given), the IC50 was > 240 µM (inactive).

Regarding `COCCC(C#N)c1ccc(Cl)cc1` (stereo not given), the IC50 is 94.2 µM.

Take `N#CC(c1ccc(F)cc1)c1cccc(Cl)n1` (stereo not given): the IC50 was > 240 µM (inactive).

In the case of `N#CC(c1ccc(Cl)cc1)c1ncccc1Cl` (stereo not given), the IC50 is > 240 µM (inactive).

In the case of `CN(C)CCCC(C#N)c1ccc(F)cc1` (stereo not given), the IC50 was > 240 µM (inactive).

For the compound `N#CC1c2ccc(Cl)cc2CCc2cccnc21` (stereo not given), the IC50 is > 240 µM (inactive).

For `COCCOCCC(C#N)c1ccc(Cl)cc1` (stereo not given), the IC50 was > 240 µM (inactive).

Tested on in a further test: not listed separately
The test is described as above. To be noted: HeLa viability, CellTiter-Glo ATP luminescence; at 120 µM (top of the series). Put shortly:
as §1
For the compound `Clc1ccc(C(c2cccc(Cl)n2)c2nn[nH]n2)cc1` (stereo not given), the activity change, negative = toxicity was 1.4% (inactive).

Take `CCCCC(C#N)c1ccc(F)cc1` (stereo not given): the activity change, negative = toxicity is -1.79% (inactive).

Consider `N#CC(c1ccc(Cl)cc1)N1CCCC1` (stereo not given), for which the activity change, negative = toxicity was 24% (inactive).

Consider `CCCCC(C#N)c1ccc(Cl)cc1` (stereo not given), for which the activity change, negative = toxicity was 7.6% (inactive).

As to `N#CC(c1ccc(Cl)cc1)c1ccccn1` (stereo not given), the activity change, negative = toxicity was 0.002% (inactive).

`COCCNC(C#N)c1ccc(Cl)cc1` (stereo not given): the activity change, negative = toxicity was -1.45% (inactive).

`COCCOCCC(C#N)c1ccc(F)cc1` (stereo not given): the activity change, negative = toxicity was 5.01% (inactive).

`N#CC(c1ccc(F)cc1)c1cccc(C(F)(F)F)n1` (stereo not given): the activity change, negative = toxicity was 5.55% (inactive).

Consider `N#CC(c1ccc(Cl)cc1)c1cccc(Cl)n1` (stereo not given), for which the activity change, negative = toxicity was 3.78% (inactive).

Turning to `CCCCC(c1ccc(Cl)cc1)c1nn[nH]n1` (stereo not given), the activity change, negative = toxicity was 9.15% (inactive).

For the compound `COCCC(C#N)c1ccc(F)cc1` (stereo not given), the activity change, negative = toxicity is 4.64% (inactive).

For `CCCCC(C#N)c1ccc(F)cn1` (stereo not given), the activity change, negative = toxicity was 1.98% (inactive).

For the compound `CN(C)CCCC(C#N)c1ccc(Cl)cc1` (stereo not given), the activity change, negative = toxicity was 6.74% (inactive).

In the case of `CCCCC(C#N)c1ccc(Cl)cn1` (stereo not given), the activity change, negative = toxicity is 13.2% (inactive).

With `N#CC(c1ccc(Cl)cc1)c1cccc(C(F)(F)F)n1` (stereo not given), the activity change, negative = toxicity was 4.48% (inactive).

As for `N#Cc1cccc(C(C#N)c2ccc(F)cc2)n1` (stereo not given), the activity change, negative = toxicity was -2.4% (inactive).
